Source: ChEMBL document CHEMBL4613282, “Novel N-Substituted Benzomorphan-Based Compounds: From MOR-Agonist/DOR-Antagonist to Biased/Unbiased MOR Agonists” (ACS Med Chem Lett, 2020)
pKi: −log10 of the molar value. The source made the active and inactive calls. The calls are words filed in the database; no cut-off is given here.

Columns and labels:
Mus musculus [1] = experiment: Antihyperalgesic activity in sc dosed PGE2-induced CD1 mouse model of thermal hyperalgesia assessed as increase in paw withdrawl latency pretreated with compound for 20 mins before PGE2 stimulation for 10 mins by radiant heat […] method; format: functional, organism-based
In short: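 Mice given compound or solvent s.c. 20 min before intraplantar PGE2 or saline. Hindpaw withdrawal latency to radiant heat measured in the injected paw 10 min after the i.pl. injection. Test compounds dosed 8–16 mg/kg; morphine 1–3 mg/kg and LP1 1–4 mg/kg as comparators. One-way ANOVA with Bonferroni test.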

Mu-type opioid receptor = Mu-type opioid receptor (Rattus norvegicus, UniProt P33535); experiment: Displacement of [3H]-DAMGO from MOR in rat brain membranes incubated for 45 mins by liquid scintillation counting; format: cell membranes, Membrane
Sequence of Mu-type opioid receptor (P33535 whole entry): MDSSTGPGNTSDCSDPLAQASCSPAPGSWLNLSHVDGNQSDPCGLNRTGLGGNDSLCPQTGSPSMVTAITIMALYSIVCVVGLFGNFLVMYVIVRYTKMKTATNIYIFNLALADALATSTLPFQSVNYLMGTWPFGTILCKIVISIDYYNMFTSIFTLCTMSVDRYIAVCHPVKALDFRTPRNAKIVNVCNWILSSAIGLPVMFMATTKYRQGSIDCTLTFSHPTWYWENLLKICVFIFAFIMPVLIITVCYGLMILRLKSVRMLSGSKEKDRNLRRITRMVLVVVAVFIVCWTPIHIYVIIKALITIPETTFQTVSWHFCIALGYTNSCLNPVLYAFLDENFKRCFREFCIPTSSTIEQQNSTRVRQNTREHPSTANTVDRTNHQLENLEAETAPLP
In short: (§1)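 Ki as mean ± SEM of three separate experiments, each run in duplicate.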

[2] = biological target: Delta-type opioid receptor (Rattus norvegicus, UniProt P33533); experiment: Displacement of [3H]DPDPE from DOR in rat brain membranes incubated for 45 mins by liquid scintillation counting; format: cell membranes, Membrane; in short: as §1
Sequence of Delta-type opioid receptor (P33533 whole entry): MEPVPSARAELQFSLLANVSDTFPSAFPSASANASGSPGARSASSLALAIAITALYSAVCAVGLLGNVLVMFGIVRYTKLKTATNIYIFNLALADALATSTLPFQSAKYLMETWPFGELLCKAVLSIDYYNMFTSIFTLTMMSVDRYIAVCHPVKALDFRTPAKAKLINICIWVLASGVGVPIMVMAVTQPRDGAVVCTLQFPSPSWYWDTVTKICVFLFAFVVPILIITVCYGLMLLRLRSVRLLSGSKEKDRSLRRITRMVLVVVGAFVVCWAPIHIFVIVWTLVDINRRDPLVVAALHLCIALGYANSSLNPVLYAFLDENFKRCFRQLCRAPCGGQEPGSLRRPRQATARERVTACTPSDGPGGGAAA

[3] = biological target: Kappa-type opioid receptor (Cavia porcellus, UniProt P41144); experiment: Displacement of [3H]-U69,593 from KOR in guinea pig brain membranes incubated for 30 mins by liquid scintillation counting; format: cell membranes, Membrane
Sequence of Kappa-type opioid receptor (P41144 whole entry): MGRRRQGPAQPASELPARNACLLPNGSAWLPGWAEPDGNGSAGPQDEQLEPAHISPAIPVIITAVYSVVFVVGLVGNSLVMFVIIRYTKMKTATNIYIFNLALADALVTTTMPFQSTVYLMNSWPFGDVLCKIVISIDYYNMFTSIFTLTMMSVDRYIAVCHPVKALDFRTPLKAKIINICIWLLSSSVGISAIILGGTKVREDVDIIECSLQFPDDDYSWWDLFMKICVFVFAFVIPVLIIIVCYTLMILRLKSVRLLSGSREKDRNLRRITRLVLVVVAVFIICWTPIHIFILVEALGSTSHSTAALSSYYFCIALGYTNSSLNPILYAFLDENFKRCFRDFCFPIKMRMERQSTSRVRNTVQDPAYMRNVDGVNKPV
In short: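 KOR binding measured as [3H]U69,593 displacement. Ki as mean ± SEM of three separate experiments, each run in duplicate.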

[4] = biological target: Mu-type opioid receptor (Homo sapiens) (UniProt P35372); experiment: Agonist activity at EE-tagged MOR (unknown origin) expressed in human HEK293 cells assessed as inhibition of forskolin-induced cAMP accumulation at 10 uM after 30 mins by GloSensor cAMP assay; format: functional, cell-based
Sequence of Mu-type opioid receptor (Homo sapiens) (P35372 whole entry): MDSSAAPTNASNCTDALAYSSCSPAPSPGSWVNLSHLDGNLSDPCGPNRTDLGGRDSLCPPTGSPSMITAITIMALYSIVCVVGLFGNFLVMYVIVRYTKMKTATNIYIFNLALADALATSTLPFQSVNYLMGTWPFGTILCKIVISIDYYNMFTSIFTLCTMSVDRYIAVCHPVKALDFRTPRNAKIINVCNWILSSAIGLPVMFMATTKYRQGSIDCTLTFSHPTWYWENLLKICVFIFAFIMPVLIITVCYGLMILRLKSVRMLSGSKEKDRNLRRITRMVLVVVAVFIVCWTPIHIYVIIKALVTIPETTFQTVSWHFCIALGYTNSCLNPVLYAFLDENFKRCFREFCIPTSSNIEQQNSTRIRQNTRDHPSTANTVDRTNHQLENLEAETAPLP
In short: (§2)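 HEK293 cells stably expressing MOR, stimulated with 50 μM forskolin in the presence of a range of compound concentrations, up to 10–5 M. Read-out is cAMP accumulation as % of maximum. Triplicate determinations in three independent experiments, mean ± SEM.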

[5] = biological target: Mu-type opioid receptor (Homo sapiens) (UniProt P35372); experiment: Agonist activity at EE-tagged MOR (unknown origin) expressed in human HEK293 cells assessed as increase in ERK1/2 phosphorylation at 1 uM after 5 mins by Western blot analysis; format: cell-based
In short: (§3)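 Serum-starved HEK293 cells stably expressing MOR exposed to 1 μM compound for 5, 10 or 15 min. Lysates run on 10% SDS-PAGE and immunoblotted for phospho-ERK1,2, with α-tubulin reprobe as loading check. […] Three independent experiments.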

[6] = biological target: Mu-type opioid receptor (Homo sapiens) (UniProt P35372); experiment: Agonist activity at EE-tagged MOR (unknown origin) expressed in human HEK293 cells assessed as increase in ERK1/2 phosphorylation at 1 uM after 15 mins by Western blot analysis; format: cell-based; in short: as §3
Mus musculus [7] = experiment: Antinociceptive activity in Swiss […] mouse assessed as effect on tail flick latency at 2.5 to 7.5 mg/kg, ip after 90 mins by radiant heat tail-flick method; format: functional, organism-based
In short: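 Mouse tail-flick test after 2.5–7.5 mg/kg i.p.; saline-treated group as control. Tail-flick latency (s) followed over 90 min. Mean ± SEM from 6–8 mice.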

Mus musculus [8] = experiment: Antihyperalgesic activity in sc dosed PGE2-induced CD1 mouse model of thermal hyperalgesia at 8 to 16 mg/kg, sc pretreated for 20 mins before PGE2 stimulation and measured after 10 mins by radiant heat […] method; format: functional, organism-based
[9] = Toxicity in PGE2-induced CD1 mouse model of thermal hyperalgesia assessed as effect on gastrointestinal transit at 8 to 16 mg/kg, sc dosed 30 mins before charcoal suspension administration and measured after 30 mins (reference value: 30 cm); format: organism-based; conditions: in vivo, 0.5 h
In short: (§4)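 Run straight after the PGE2 hyperalgesia test, i.e. 30 min after s.c. dosing. Mice received 0.5% charcoal suspension intragastrically. Distance travelled by charcoal along the small intestine measured 30 min after ingestion. Mean ± SEM of 6–7 mice; one-way ANOVA with Bonferroni test versus the saline group.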

[10] = biological target: Mu-type opioid receptor (Homo sapiens) (UniProt P35372); experiment: Agonist activity at EE-tagged MOR (unknown origin) expressed in human HEK293 cells assessed as inhibition of forskolin-induced cAMP accumulation at 10 uM after 30 mins by GloSensor cAMP assay relative to control; format: functional, cell-based; in short: as §2
[11] = biological target: Mu-type opioid receptor (Homo sapiens) (UniProt P35372); experiment: Biased agonist activity at EE-tagged MOR (unknown origin) expressed in human HEK293 cells assessed as increase in ERK1/2 phosphorylation levels at 1 uM after 15 mins by Western blot analysis; format: cell-based; in short: as §3
[12] = Toxicity in PGE2-induced CD1 mouse model of thermal hyperalgesia assessed as effect on gastrointestinal transit at 4 mg/kg, sc dosed 30 mins before charcoal suspension administration and measured after 30 mins (reference value: 30 cm); format: organism-based; conditions: in vivo, 0.5 h; in short: as §4

Structure (SMILES) | pKi (Mu-type opioid receptor) | pKi [2] | pKi [3] | further results
CN1CC[C@]23c4c5ccc(O)c4O[C@H]2[C@@H](O)C=C[C@H]3[C@H]1C5 | – | – | – | Activity (Mus musculus [1]): Dose-dependent effect
Cc1cccc(C)c1NC(=O)CCN1CC[C@@]2(C)c3cc(O)ccc3C[C@@H]1[C@@H]2C | 8.13 | 6.56 | 6.60 | inhibition [4]: inactive; Activity [5]: Active; Activity [6]: inactive; Activity (Mus musculus [7]): inactive; Activity (Mus musculus [8]): inactive; Activity [9]: 30 cm
C[C@H]1[C@H]2Cc3ccc(O)cc3[C@]1(C)CCN2CCC(=O)N(Cc1ccccc1)c1ccccc1 | 6.22 | < 5.30 | < 5.30 | –
Cc1ccc(NCCN2CC[C@@]3(C)c4cc(O)ccc4C[C@@H]2[C@@H]3C)c(C)c1 | 6.89 | < 5.30 | < 6.00 | –
CCc1cccc(C)c1N(Cc1ccccc1)C(=O)CCN1CC[C@@]2(C)c3cc(O)ccc3C[C@@H]1[C@@H]2C | 5.81 | < 5.30 | 6.82 | –
Cc1ccc(C)c(NCCN2CC[C@@]3(C)c4cc(O)ccc4C[C@@H]2[C@@H]3C)c1 | 6.74 | < 5.30 | < 5.70 | –
CCc1cccc(C)c1NC(=O)CCN1CC[C@@]2(C)c3cc(O)ccc3C[C@@H]1[C@@H]2C | 7.83 | 6.70 | 6.49 | inhibition [4]: inactive; Activity [5]: Active; Activity [6]: inactive; Activity (Mus musculus [8]): inactive; Activity [9]: 30 cm
Cc1ccc(C)c(NC(=O)CCN2CC[C@@]3(C)c4cc(O)ccc4C[C@@H]2[C@@H]3C)c1 | 8.10 | 6.32 | 6.32 | inhibition [10]: 50%; Activity [11]: Active; Activity (Mus musculus [7]): inactive; Activity (Mus musculus [8]): inactive; Activity [9]: 30 cm
Cc1ccc(NC(=O)CCN2CC[C@@]3(C)c4cc(O)ccc4C[C@@H]2[C@@H]3C)c(C)c1 | 7.68 | 6.32 | 6.47 | inhibition [4]: inactive; Activity [5]: Active; Activity [6]: inactive; Activity (Mus musculus [8]): inactive; Activity [9]: 30 cm
C[C@H]1[C@H]2Cc3ccc(O)cc3[C@]1(C)CCN2CCN(Cc1ccccc1)c1ccccc1 | 6.61 | < 6.00 | < 5.52 | –
Cc1ccc(N(Cc2ccccc2)C(=O)CCN2CC[C@@]3(C)c4cc(O)ccc4C[C@@H]2[C@@H]3C)c(C)c1 | 6.78 | < 5.30 | < 5.70 | –
Oc1ccc2c3c1O[C@H]1c4[nH]c5ccccc5c4C[C@@]4(O)[C@@H](C2)N(CC2CC2)CC[C@]314 [NALTRINDOLE] | – | 9.08 | – | –
Cc1cc(C)c(N(Cc2ccccc2)C(=O)CCN2CC[C@@]3(C)c4cc(O)ccc4C[C@@H]2[C@@H]3C)c(C)c1 | 6.30 | < 5.30 | 6.35 | –
Cc1cc(C)c(NC(=O)CCN2CC[C@@]3(C)c4cc(O)ccc4C[C@@H]2[C@@H]3C)c(C)c1 | 7.36 | < 5.70 | 6.50 | inhibition [4]: inactive
Cc1cccc(C)c1N(Cc1ccccc1)C(=O)CCN1CC[C@@]2(C)c3cc(O)ccc3C[C@@H]1[C@@H]2C | 6.40 | < 5.30 | < 5.52 | –
C[C@H]1[C@H]2Cc3ccc(O)cc3[C@]1(C)CCN2CCC(=O)Nc1ccccc1 | – | – | – | Activity [5]: Active; Activity [6]: inactive; Activity [12]: Toxic
